About 1,200 (48%) of roughly 2,500 compounds were called active. So high a share suggests a set chosen from earlier hits. This is one part of the list. Values without a mark were called inactive.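 The calls were made as follows: active = mean activation above the low control average plus 3 SD, as set in the primary screen (cut at about 12% in these data); inactive = the rest.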

This assay concerns the target Troponin I, cardiac muscle (Homo sapiens) + Troponin T, cardiac muscle (Homo sapiens) + Troponin C, slow skeletal and cardiac muscles (Homo sapiens) (UniProt P19429+P45379+P63316). Kind of assay: calcium sensitizers of cardiac thin filaments – biochemical, IANBD-TnC fluorescence, triplicate, confirmation (AID 504383).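 Also: 0% = DMSO at 0.472 mM calcium and 100% = DMSO at 2.9 mM calcium.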 The settings on record: IANBD-labeled cardiac RTF, Ca2+ sensitivity fluorescence; at 7.2 µM; active compounds read high; scaled from EC20 to saturating calcium; tested at EC20 calcium, 0.472 mM. The procedure, abridged: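 Assay system: labelled regulated thin filaments / Timing: 15 min at 25 °C / Detection: fluorescence intensity of labelled filaments / Measure: fluorescence gain scaled between EC20 and EC100 calcium controls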
With `Fc1ccc(-c2nnc(-c3ccc(Cl)cc3Cl)o2)cc1`, the activation was 54% (active).

Turning to `COC(=O)c1c(NC(=O)CN2CCN(c3cccc(Cl)c3)CC2)sc(C)c1C`, the activation is 13.4% (active).

`O=C(COc1ccccc1Cl)N1CCN(c2ccccn2)CC1`: the activation is 10.9%.

`CCNc1nc(SCC(N)=O)nc2sc3c(c12)CCN(C)C3`: the activation was 6.59%.

`CCCN1C=CC(=CC=C(C#N)C#N)C=C1`: the activation is 28% (active).

With `O=C(C1=C(O)C(=O)N(CCN2CCOCC2)C1c1ccc([N+](=O)[O-])cc1)c1cccs1` (stereo unspecified), the activation was 188% (active).

Take `CCOc1ccc(C(=O)NCC(=O)Nc2ncccc2C)cc1OCC`: the activation was 16.6% (active).

For the compound `O=C(NN=Cc1c(O)ccc2ccccc12)c1ccncc1`, the activation was 9.86%.

Turning to `O=C1/C(=C/C=C/c2ccccc2)Oc2c1ccc(O)c2CN1CCN(CCO)CC1`, the activation is 126% (active).

As for `Cc1ccc(/C=C2/SC(=O)NC2=S)o1`, the activation was 29.6% (active).

As to `CC1CCN(c2ccc3c(c2)S(=O)(=O)c2cccc(C(=O)NC4CCCCC4)c2C3=O)CC1`, the activation was 1.22%.

Turning to `C=CCn1c(COc2cccc(C)c2)nnc1SCn1nnc2ccccc2c1=O`, the activation is 5.98%.

Turning to `CCOC(=O)c1cc(C#N)c(SCC(=O)c2cc(C#N)c(SC)nc2C)[nH]c1=O`, the activation was 15.6% (active).

`CCCn1c(CN2CCN(C(=O)OCC)CC2)nc2cc(NC(=O)CC)ccc21`: the activation was 8.96%.

`COc1ccc(OCCNC(=O)c2ccc(C)cc2)cc1`: the activation is 28.4% (active).

Turning to `COc1ccc(-n2c(C)cc(/C=C3\SC(=S)N(Cc4ccco4)C3=O)c2C)cc1`, the activation is 239% (active).

For the compound `Cc1ccc(-c2nc(N)n(C(=O)c3cccnc3)n2)cc1`, the activation is 148% (active).

`Cn1c(/C(C#N)=C(\O)CN2CCN(Cc3ccccc3)CC2)nc2ccccc21`: the activation is 7.65%.

Take `COc1ccc(NC(=O)c2cc(C)on2)cc1OC`: the activation was 6.63%.

Consider `O=C1/C(=C/c2c[nH]c3ccccc23)CCC/C1=C\c1c[nH]c2ccccc12`, for which the activation was 7.19%.

Regarding `Cc1ccc(S(=O)(=O)N2CC(C(=O)O)=CC[C@H]2c2ccc(Cl)cc2)cc1`, the activation was 4.74%.

As for `CC1CC1c1ccc(/C=C(\C#N)C(=O)Nc2cccc(Cl)c2Cl)o1` (stereo unspecified), the activation is 22.5% (active).

In the case of `COc1cc(N2CCCC2)c(OC)cc1/C=C1/NC(=S)NC1=O`, the activation is 113% (active).

With `COc1cc(/C=C2/SC(=S)N(CCC(=O)Nc3ccccc3)C2=O)cc(OC)c1OC`, the activation was 1.16%.

Turning to `CCOc1ccc(-c2nc3scc(-c4cccs4)c3c(=O)[nH]2)cc1`, the activation is 54.4% (active).

On to `O=C(Nc1cnn(Cc2c(Cl)cccc2Cl)c1)C(c1ccccc1)c1ccccc1`, for which the activation is 4.3%.

For the origin of these results see PubChem BioAssay AID504383 (The Scripps Research Institute Molecular Screening Center, 2011).
